# A selection: hits, their analogues and other compounds. The true share with any hit is near 5.4%.
# HePTP inhibitor: human HePTP phosphatase inhibition; 110,000 tested, 0.64% active; recombinant HePTP phosphatase activity, OD absorbance; AID 521; inhibition, % at 20 µM; P35236; in the data active = inhibition above about 50%;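 also: plate controls were vehicle for no effect and reference inhibitor for full effect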
# Target sequence (P35236 whole entry, looked up): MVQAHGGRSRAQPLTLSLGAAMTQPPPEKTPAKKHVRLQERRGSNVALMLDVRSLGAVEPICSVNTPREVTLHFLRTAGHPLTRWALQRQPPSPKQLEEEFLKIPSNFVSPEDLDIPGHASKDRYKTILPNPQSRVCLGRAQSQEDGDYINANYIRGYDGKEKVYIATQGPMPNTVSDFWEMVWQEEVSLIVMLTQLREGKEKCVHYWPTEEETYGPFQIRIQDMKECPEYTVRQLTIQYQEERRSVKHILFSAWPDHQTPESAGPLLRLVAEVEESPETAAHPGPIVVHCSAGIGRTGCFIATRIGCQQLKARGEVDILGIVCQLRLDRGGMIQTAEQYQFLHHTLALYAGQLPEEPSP
# PostGolgi yeast: growth inhibition of a yeast mutant, post-Golgi transport screen. post-Golgi transport phenotypic cell assay. 98,000 tested, 0.9% active. inhibition, % at 10 µM;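 also: yeast cells grown in 1536-well plates; yeast grown about 18 h at 30C before absorbance read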
# PLAP activator: human PLAP activation; purified PLAP enzyme, luminescent substrate read-out; stronger effect = higher value; activation fold at 20 µM; 96,000 tested, 1.2% active; in the data active = activation fold above about 2
# PostGolgi ctrl: growth of the yeast control strain, post-Golgi counter-screen; efflux-deficient yeast background strain, growth absorbance A615, 16 h; inhibition, % at 10 µM; 98,000 tested, 5% active; AID 738
# Ecoli tolC: blocks growth of E. coli BW25113 tolC mutant | OD615 | growth inhibition, % at 10 µM (by protocol) | 65,000 tested, 2.2% active;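 active = growth inhibition at or above a cutoff equal to the mean over every tested compound plus 3 SD, cut at about 60% in these data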;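 also: growth measured after 20 h incubation at 37 °C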
#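 Doses: one dose of 10 µM final / Material: E. coli BW25113 ΔtolC::kan, tolC deletion mutant strain / Buffer or medium: LB with kanamycin 50 µg/mL / Evaluation: percent growth inhibition / Detection: optical density read at 615 nm / Incubation: 37 °C, 20 h exposure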
# Ecoli WT expand: growth inhibitors of E. coli BW25113 wild type; OD600 absorbance; growth inhibition, % at 100 µM; 98,000 tested, 0.15% active;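 active = growth inhibition above about 50% at one test dose, limit read from the data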;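 also: growth measured after 20 h incubation at 37 °C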
# * = called active by the depositor; · = not tested or not shown. Rule as the data show it, unless noted: active = inhibition above about 30%; inactive = the rest.
SMILES,HePTP inhibitor,PostGolgi yeast,PLAP activator,PostGolgi ctrl,Ecoli tolC,Ecoli WT expand
Fc1cccc(C2CC(c3cccc(Br)c3)Nc3nnnn32)c1 (stereo not drawn),-10.0,18.3,0.9,9.2,23.0,9.0
O=C(NC(=S)Nc1cccc(Cl)c1N1CCCCC1)c1cccs1,·,5.8,1,51.7*,·,-13.0
Cc1ccc(SC/C(O)=C(\C#N)c2nc3ccccc3s2)cc1,8.5,-5.0,1.1,9.1,83.2*,-15.0
O=C(CNS(=O)(=O)c1ccc(Br)s1)NCC1COc2ccccc2O1 (stereo not drawn),5.9,68.3*,1.1,95.4*,-10.0,4.0
CCN(CC)c1ccc(-c2nc3cnccc3n2C)cc1,3.2,37.6*,1.4,0.1,-6.0,7.0
O=C1c2ccccc2NC(c2ccc(Cl)cc2Cl)N1Cc1ccco1 (stereo not drawn),-14.2,·,·,·,·,·
OCCNCc1cc(Br)ccc1OCc1ccc(Cl)cc1,·,-5.5,1.1,0.8,·,32.0
O=S(=O)(O)c1ccc(NS(=O)(=O)c2cccc3cccnc23)cc1,5.3,·,·,·,·,·
Cc1cc(C)c(S(=O)(=O)Nc2ccc(OCC(=O)O)cc2)c(C)c1,-11.7,5.7,1.1,40.6*,7.2,3.0
CCCCCC(=O)Nc1ccccc1N1CCN(c2ccccc2)CC1,7.5,16.8,1.2,-4.5,68.0*,-3.0
Cc1cccc(-c2nnc3sc(-c4ccccc4C)nn23)c1,1.0,6.2,1.6,63.9*,59.9,-13.0
C=CCc1cccc2cc(C(=O)NC3CCCCC3)c(=O)oc12,-0.1,·,·,·,·,·
Cc1ccc(C)c(Oc2nnnn2-c2ccccc2)c1,7.3,10.7,1.1,13.7,14.5,8.0
CCOC(=O)c1c(N)sc2c(OC)c(Br)ccc12,3.4,15.9,1.1,44.2*,100.0*,4.0
COc1ccccc1-c1nnc(NC(=O)c2ccc(S(=O)(=O)N(C)C)cc2)o1,9.9,7.8,1.1,4.0,96.0*,0.0
O=C1C(=Cc2ccc(I)o2)C(=O)c2ccccc21,78.2*,·,·,·,·,·
O=S(=O)(c1ccc(Br)s1)N1CCC(Cc2ccccc2)CC1,·,-11.7,0.7,-0.3,·,-21.0
CCCCN(C(=O)CSc1nnc(Nc2ccc(C)c(C)c2)s1)c1c(N)n(Cc2ccccc2)c(=O)[nH]c1=O,·,-7.1,1.9,37.2*,·,-6.0
COc1ccccc1N1CCN(C(=O)c2cc(-c3ccc(C)cc3)on2)CC1,6.2,-2.1,1.3,24.7,85.6*,-12.0
CCOC(=O)c1csc(Nc2nc3ccc(F)cc3s2)n1,4.8,-5.6,1.1,23.8,88.1*,-2.0
NC(=O)c1cc(N)ccc1N1CCCC1,-0.1,1.4,0.9,31.8*,-9.6,7.0
COCCCNc1oc(COc2ccc(Cl)cc2Cl)nc1C#N,8.9,-4.3,1.5,13.4,49.5,11.0
Cc1ccnc(N2CCC(C(=O)NCc3ccc4c(c3)OCO4)CC2)n1,-2.6,2.2,0.8,7.5,-0.9,-4.0
Cc1cccc(S(=O)(=O)C(C#N)c2nc3ccccc3nc2N2CC(C)OC(C)C2)c1 (stereo not drawn),-0.6,1.1,1.4,10.8,62.3*,-4.0
Cc1cc([N+](=O)[O-])ccc1-c1ccc(/C=C2/C(=O)NC(=S)N(c3ccc(Cl)cc3)C2=O)o1,-1.7,·,·,·,·,·
SMILES,HePTP inhibitor,PostGolgi yeast,PLAP activator,PostGolgi ctrl,Ecoli tolC,Ecoli WT expand
O=C1C=C(N2CCN(C3=CC(=O)CCC3)CC2)CCC1,-4.9,-0.3,0.8,-4.5,19.3,-7.0
CCn1ncc(C2=NOC(C(=O)NCc3ccc(OC)cc3)C2)c1C (stereo not drawn),2.4,16.6,1.1,12.5,-5.4,-7.0
Fc1cccc(-c2cc3nc4c(c(N5CCN(c6cnccn6)CC5)n3n2)CCCC4)c1,14.3,·,·,·,-1.1,·
c1coc(Cn2c(-c3ccco3)nc3ccccc32)c1,8.0,-11.6,0.9,6.8,30.3,5.0
CCc1cc2c(=O)c(-c3nc4ccccc4n3C)c(C)oc2c(CN2CCN(CCO)CC2)c1O,0.0,52.0*,1.1,-1.1,-6.9,0.0
O=C(NC1CCCCC1)C(c1cccs1)N(C(=O)Cc1c[nH]c2ccccc12)c1ccc(F)cc1 (stereo not drawn),·,-6.0,1,47.7*,·,-13.0
O=C1CC(N2CCN(c3nc4ccccc4s3)CC2)C(=O)N1Cc1cccs1 (stereo not drawn),11.3,92.5*,1.5,101.8*,15.8,-1.0
CCOC(=O)Cc1csc(SCC(=O)N2CCN(c3ccc(OC)cc3)CC2)n1,11.6,-0.3,1.6,-2.8,4.7,1.0
C1=C(c2ccccc2)CCN(c2ncnc3nc[nH]c23)C1,4.5,-9.4,2*,10.9,9.8,-2.0
Nc1c(C(=O)c2ccccc2)oc2ccccc12,·,8.1,0.7,1.7,·,7.0
COc1ccc(-c2nc(C#N)c(N3CCN(c4ccccc4)CC3)o2)cc1,12.1,2.2,1.3,14.8,18.9,-6.0
Cn1c(SCC(=O)N2CCCCC2)nc2c([nH]c3ccccc32)c1=O,2.1,0.0,0.9,11.1,3.5,1.0
CCC(C)N1CC23C=CC(O2)C(C(=O)OC)C3C1=O (stereo not drawn),1.7,1.2,1,-9.4,-11.5,-15.0
O=C1c2ccccc2C(Nc2ccc(F)c(Cl)c2)N1c1ccccn1 (stereo not drawn),10.6,-1.8,0.8,20.0,1.8,8.0
CC1(C)COCN1S(=O)(=O)c1ccc(C(=O)Nc2nnc(-c3ccc(Cl)s3)o2)cc1,8.9,4.7,·,17.8,99.1*,6.0
Cc1nnc(-c2cnn(-c3ccccc3)c2N)n1Cc1ccccc1,·,17.1,1,3.8,·,-2.0
CC(C)C(c1nnnn1Cc1ccco1)N1CCN(c2nc3ccccc3s2)CC1 (stereo not drawn),6.8,4.7,0.9,41.1*,16.3,-1.0
CCn1c(SCC(=O)N2CC(=O)Nc3ccccc32)nnc1-c1ccoc1C,4.6,-9.4,1.2,-6.8,-18.2,-8.0
COc1ccccc1N1CCN(C(c2ccccc2Cl)c2nnnn2C(C)(C)C)CC1 (stereo not drawn),7.9,16.2,1.6,37.6*,63.5*,-11.0
O=C(CN1CCC(n2nnc3cc(F)ccc32)CC1)NC1CC1,1.8,-1.2,1,5.2,-12.3,11.0
O=C(CN1CCCCCC1)N/N=C/c1cccs1,·,9.6,2.5*,-6.4,·,5.0
Cc1ccccc1N(CC(=O)N/N=C/c1ccc(Cl)cc1)C(=O)c1ccccc1,·,8.3,1.5,31.6*,·,-10.0
CCCOc1ccccc1C1CC(=O)Nc2cc3c(cc21)OCCO3 (stereo not drawn),7.3,-2.5,·,26.3,84.8*,-7.0
CCCCCCCCN=C1NC(=O)CS1,·,6.5,1,-2.2,·,19.0
O=C(CCN1CCC(c2ccccc2)C1)c1cccs1 (stereo not drawn),3.7,3.3,1,38.8*,-17.1,-3.0
O=c1[nH]c2cccc(Cl)c2n(CCNc2ncc(C(F)(F)F)cc2Cl)c1=O,·,-0.6,1,-8.9,·,5.0
c1ccc(CC2CCN(Cc3nc(-c4ccccc4)no3)CC2)cc1,5.4,4.3,0.9,21.7,69.9*,2.0
O=c1cc(N2CCN(c3ccc(F)cc3)CC2)[nH]c(=O)n1Cc1ccc(F)cc1,·,5.2,0.9,20.7,·,-5.0
O=c1nc(-c2ccccc2)c2ccccc2[nH]1,1.3,0.2,1.1,59.4*,-17.9,13.0
COCCCNC(=S)NNC(=O)c1ccc2c(c1)OCO2,·,21.0,2.2*,4.0,·,1.0

# From PubChem
